Compounds with a hit are over-represented: about 1.8% of the library has one in this group of screens.
NPY-Y1 antag: blocks the human neuropeptide Y Y1 receptor; inhibition, % at 3.6 µM; P25929; HEK293-CNG Y1 cells, membrane potential fluorescence; NPY at EC95, then isoproterenol; 200,000 compounds, 1% hits;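 active = inhibition above the campaign mean inhibition of all tested compounds plus 3 SD, cut at about 20% in these data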;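 note: 0% = DMSO wells given NPY plus isoproterenol and 100% = isoproterenol alone without NPY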
Target sequence (P25929 whole entry, looked up): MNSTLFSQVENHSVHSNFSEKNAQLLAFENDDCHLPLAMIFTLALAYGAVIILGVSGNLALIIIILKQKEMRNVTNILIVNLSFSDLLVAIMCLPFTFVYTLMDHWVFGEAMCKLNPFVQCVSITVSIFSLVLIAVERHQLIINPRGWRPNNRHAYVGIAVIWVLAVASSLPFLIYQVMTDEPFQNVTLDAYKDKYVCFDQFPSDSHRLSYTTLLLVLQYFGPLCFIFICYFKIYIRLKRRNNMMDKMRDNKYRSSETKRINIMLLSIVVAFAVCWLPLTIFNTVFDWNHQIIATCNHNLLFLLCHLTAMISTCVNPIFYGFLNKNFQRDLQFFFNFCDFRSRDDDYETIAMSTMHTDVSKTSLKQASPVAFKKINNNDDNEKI
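Material: HEK293 cells co-expressing NPY Y1 receptor and cyclic-nucleotide gated channel. Timing: compound incubation 1 h at room temperature, readout 45 min post-stimulation. Signal: fluorescence, membrane potential probe.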
NPY-Y2 antag: antagonists of human neuropeptide Y receptor Y2. P49146. NPY-Y2 expressing cells, antagonist mode. inhibition, % at 2.7 µM. 140,000 compounds, 0.99% hits. AID 793; in the data active = inhibition above about 17%;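 note: 0% = vehicle with agonist challenge and 100% = reference antagonist with challenge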
Target sequence (P49146 whole entry, looked up): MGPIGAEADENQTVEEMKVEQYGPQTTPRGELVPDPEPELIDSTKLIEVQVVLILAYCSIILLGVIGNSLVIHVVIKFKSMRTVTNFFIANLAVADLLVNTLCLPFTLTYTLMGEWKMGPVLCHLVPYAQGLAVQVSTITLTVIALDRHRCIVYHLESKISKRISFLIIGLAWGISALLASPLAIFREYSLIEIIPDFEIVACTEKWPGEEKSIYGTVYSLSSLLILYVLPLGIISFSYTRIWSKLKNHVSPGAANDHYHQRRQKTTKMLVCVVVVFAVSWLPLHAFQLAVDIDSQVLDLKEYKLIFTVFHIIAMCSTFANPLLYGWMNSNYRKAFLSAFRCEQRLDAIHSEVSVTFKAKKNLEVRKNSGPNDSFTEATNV
NPY-Y1 PAM-ag: potentiators or agonists of human neuropeptide Y receptor Y1; P25929; NPY-Y1 expressing cells, potentiator/agonist activation; activation, % at 3.6 µM; 220,000 compounds, 0.37% hits; AID 1304; in the data active = activation above about 33%, passing the limit was not always enough;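 note: cells stimulated with NPY at EC10 then isoproterenol at EC100; 0% = low agonist plus stimulus and 100% = saturating agonist plus stimulus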
NPY-Y2 PAM-ag: human NPY-Y2 potentiation or agonism, primary screen; P49146; 220,000 compounds, 0.45% hits; cells expressing NPY-Y2, potentiator/agonist read-out; activation, % at 3.6 µM; in the data active = activation above about 27%;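 note: cells stimulated with NPY near EC25 plus isoproterenol at EC100; 0% = vehicle plus submaximal agonist and 100% = vehicle plus saturating agonist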
NPY1 antag conf: human NPY-Y1 antagonism, confirmation. shares compounds with NPY-Y1 antag. HEK293-CNG NPY-Y1, membrane potential fluorescence, cAMP; NPY challenge against isoproterenol-raised cAMP. inhibition, % at 3.6 µM. 1,200 compounds, 21% hits. AID 1254; in the data active = inhibition above about 20%;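 note: 0% = vehicle with agonist plus stimulus and 100% = stimulus alone without agonist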
NPY-Y2 antag ct: counter-screen for NPY-Y1 antagonists: human NPY-Y2 antagonism; inhibition, % at 3.6 µM; 1,200 compounds, 28% hits; shares compounds with NPY-Y1 antag; HEK293 NPY-Y2 CNG membrane potential fluorescence; cells given NPY, then isoproterenol; in the data active = inhibition above about 17%;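 note: 0% = DMSO with agonist challenge and 100% = reference antagonist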
NPY-Y1 pot conf: confirmation of human NPY-Y1 receptor potentiators or agonists | shares compounds with NPY-Y1 PAM-ag | activation, % at 3.6 µM | AID 1546 | 280 compounds, 20% hits | cell-based NPY-Y1 potentiator/agonist assay;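 note: cells challenged with NPY at its EC10 plus isoproterenol stimulus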
NPY-Y2 counter: potentiates or activates NPY-Y2, counter-screen for NPY-Y1 hits; shares compounds with NPY-Y1 PAM-ag; HEK293-CNG cells, membrane-potential fluorescence (FLIPR), 1536-well; activation, % at 3.6 µM; 280 compounds, 20% hits; in the data active = activation above about 33%
NPY-Y1 ag: activates human NPY-Y1, counter-screen for NPY-Y1 potentiators. shares compounds with NPY-Y1 PAM-ag. activation, % at 3.6 µM. 280 compounds, 50% hits. HEK293 Y1-CNGC, membrane potential fluorescence, agonist mode;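 active = percent activation above the mean of DMSO-only control wells plus 3 SD of those wells, cut at about 18% in these data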;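 note: cells challenged with isoproterenol plus Ro 20-1724 with no NPY in test wells; Y1 agonism lowers isoproterenol-driven cAMP and reduces probe fluorescence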
NPY-Y2 agonist: activates human NPY-Y2, counter-screen for NPY-Y1 hits; 280 compounds, 67% hits; shares compounds with NPY-Y1 PAM-ag; activation, % at 3.6 µM; HEK293 Y2-CNGC, membrane potential fluorescence, agonist mode;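 active = activation above the solvent-only control wells' mean plus 3 SD, cut at about 11% in these data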;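 note: 0% = DMSO with isoproterenol and 100% = 40 nM NPY maximal response; agonism lowers cAMP so well fluorescence drops in active wells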
CNGC inh 2: blocks cyclic nucleotide gated channel in NPY-Y1 counter-screen; shares compounds with NPY-Y1 PAM-ag; HEK293-CNG parental, isoproterenol cAMP, membrane potential fluorescence; inhibition, % at 3.6 µM; 280 compounds, 42% hits;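 active = inhibition above the mean of stimulated solvent-only control wells plus 3 SD, cut at about 22% in these data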;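 note: 0% = isoproterenol-stimulated DMSO wells and 100% = unstimulated DMSO wells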
NPY-Y2 pot conf: human NPY-Y2 potentiation or agonism, confirmation. AID 1539. activation, % at 3.6 µM. shares compounds with NPY-Y2 PAM-ag. 450 compounds, 20% hits. cell-based NPY-Y2 potentiator/agonist assay; in the data active = activation above about 33%
NPY-Y1 potentiator: NPY-Y1 potentiation or agonism as NPY-Y2 counter-screen | shares compounds with NPY-Y2 PAM-ag | Y1 HEK293-CNG cells, membrane potential fluorescence | activation, % at 3.6 µM | 450 compounds, 20% hits;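 note: cells stimulated with submaximal NPY then isoproterenol with phosphodiesterase inhibitor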
NPY-Y1 ag 2: human NPY-Y1 agonism as NPY-Y2 potentiator counter-screen; activation, % at 3.6 µM; HEK293 Y1-CNGC, membrane potential fluorescence; 450 compounds, 37% hits; shares compounds with NPY-Y2 PAM-ag;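 active = activation above the mean of DMSO-only control wells plus 3 SD, cut at about 18% in these data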;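 note: cells stimulated with 1 µM isoproterenol plus the PDE inhibitor Ro 20-1724; 0% = isoproterenol with DMSO and no NPY and 100% = 40 nM NPY; Y1 agonists lower the membrane potential dye signal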
CNGC inh: blocks CNG channel activity, counter-screen for NPY-Y2 potentiators; 450 compounds, 32% hits; shares compounds with NPY-Y2 PAM-ag; inhibition, % at 3.6 µM; HEK293-CNG parental, isoproterenol cAMP, membrane potential fluorescence;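 active = inhibition above the control-well mean plus 3 SD of those wells, cut at about 22% in these data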;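 note: 0% = DMSO with isoproterenol and 100% = DMSO without isoproterenol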
NPY-Y2 ag 2: counter-screen for NPY-Y2 potentiators: agonists of human NPY-Y2; 450 compounds, 56% hits; HEK293 Y2/CNGC cells, membrane potential fluorescence, agonist mode; activation, % at 3.6 µM; shares compounds with NPY-Y2 PAM-ag;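 active = activation above the mean of solvent-only control wells plus 3 SD, cut at about 10% in these data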;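 note: cells stimulated by isoproterenol with no NPY added so direct agonism is tested; 0% = DMSO with isoproterenol alone and 100% = NPY at EC100 plus isoproterenol; agonism lowers probe fluorescence through less cAMP and CNG channel opening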
Starred values were filed as active, the others as inactive; · = not tested or not shown. Cut-off read from the data, not from the text of the source, unless noted: active = activation above about 45%; inactive = the rest.

SMILES	NPY-Y1 antag	NPY-Y2 antag	NPY-Y1 PAM-ag	NPY-Y2 PAM-ag	NPY-Y1 pot conf	NPY-Y2 counter	NPY-Y1 ag	NPY-Y2 agonist	CNGC inh 2	others
O=[N+]([O-])c1ccc(/C=C/C2=NN(c3ccccc3)C(c3ccco3)C2)o1 (stereo not given)	-6	·	36*	22	60*	45*	56*	58*	45*
CCOC(=O)Cn1c(=O)oc2cc(S(=O)(=O)NCc3cccs3)ccc21	-9	2	33*	27	48*	27	46*	29*	61*
CCN1CCN(c2nc3ccccc3nc2C(C#N)C(=O)OCc2ccccc2)CC1 (stereo not given)	-3	7	40*	20	62*	47*	41*	54*	53*
O=C(O)c1cccc(CSc2n[nH]c(-c3ccc(Cl)cc3Cl)n2)c1	1	·	-17	-5	·	·	·	·	·
CN(NS(=O)(=O)c1ccc(Cl)cc1)c1nc(C(F)(F)F)nc2ccccc12	0	·	28	8	·	·	·	·	·
O=C(O)c1ccccc1C(=O)Nc1ccc(-n2ccc(C(F)(F)F)n2)cc1	·	·	17	5	·	·	·	·	·
CN(C)Cc1c(O)ccc2oc(Cc3ccccc3)cc12	1	8	53*	21	16	18	21*	26*	-1
COC(=O)[C@@H]1CC[C@H](C)[C@@H](c2ccc(C)cc2)N1C(=O)c1ccc(/C=N/OC[C@@H](O)[C@H]2O[C@@H]3OC(C)(C)O[C@@H]3[C@H]2O)cc1	-3	0	39*	16	6	0	-2	6	-10
CCc1cccc2c(/C=N/NC(=O)c3cccc(S(=O)(=O)Nc4ccccc4Cl)c3)c[nH]c12	-9	-2	46*	-2	33	27	31*	19*	26*
Cc1ccc(S(=O)(=O)N(CC(=O)O)Cc2ccccc2F)cc1	-1	6	-12	5	·	·	·	·	·
COc1cc2c(cc1OC)-c1cc(Nc3ccc4c(c3)OCCO4)nc(=O)n1CC2	10	12	-28	-22	·	·	·	·	·
CNCC(O)COc1cccc(OC)c1 (stereo not given)	-8	·	56*	24	15	14	10	18*	-3
Cc1ccnc2ccc(SC(F)(F)F)cc12	-1	·	-10	2	·	·	·	·	·
CCOC(=O)Cn1nc(-c2ccc(C)cc2)c2ccccc2c1=O	3	·	5	-7	·	·	·	·	·
CC1(C)CC(=O)C2=C(C1)C(c1cn(-c3ccccc3)nc1-c1ccccc1)C(C#N)=C(N)O2 (stereo not given)	-1	4	2	1	·	·	·	·	·
CC(C)N(C(=O)c1sc2cc([N+](=O)[O-])ccc2c1Cl)C(C)C	1	4	85*	23	9	7	-2	18*	6
CC(O)C1CCC2C3CC[C@H]4CC(O)CCC4(C)C3CC3(OCCO3)C12C (stereo not given in full)	2	-3	57*	9	6	3	-10	2	12
O=C(O)CCC(=O)Nc1nnc(C(F)(F)F)s1	5	0	-9	1	·	·	·	·	·
CC(=O)c1c(C)[nH]c(C(=O)N2CCc3ccccc32)c1C	-3	1	14	8	·	·	·	·	·
COc1cc(/C=N/NC(=O)C(Cc2c[nH]c3ccccc23)NC(=O)OCC(C)C)cc([N+](=O)[O-])c1OCc1ccccc1 (stereo not given)	-4	·	39*	25	34	30	24*	38*	25*
Cc1ccc(-n2ncc3c(SCc4cccnc4)ncnc32)c(C)c1	25*	·	-9	33*	·	·	·	·	·	NPY1 antag conf=13;NPY-Y2 antag ct=6;NPY-Y2 pot conf=-17;NPY-Y1 potentiator=-60;NPY-Y1 ag 2=-50;CNGC inh=-27;NPY-Y2 ag 2=-23
CC(C)(C)OC(=O)COc1cc(O)c2c(=O)cc(-c3ccccc3)oc2c1	0	16	9	1	·	·	·	·	·
CCOc1ccc(CN(C)CCc2ccccn2)cc1	4	·	9	5	·	·	·	·	·
CCCCCCCCNc1ncnc2ccccc12	19	14	0	3	·	·	·	·	·
Cc1cc(C)n(/N=C/c2cc([N+](=O)[O-])ccc2O)c(=O)c1	1	·	-4	-5	·	·	·	·	·
SMILES	NPY-Y1 antag	NPY-Y2 antag	NPY-Y1 PAM-ag	NPY-Y2 PAM-ag	NPY-Y1 pot conf	NPY-Y2 counter	NPY-Y1 ag	NPY-Y2 agonist	CNGC inh 2	others
Cc1ccc(NC(=O)C(NC2CCCC2)c2ccccc2)cc1Cl (stereo not given)	11	·	6	-23	·	·	·	·	·
CC(C)N(C(=O)COC(=O)[C@@H]1CC(O)CN1S(=O)(=O)c1ccc(C(C)(C)C)cc1)C(C)C (stereo not given in full)	1	·	-7	-16	·	·	·	·	·
COC(=O)c1ccc(/C=N/Nc2nc(N3CCCCC3)nc(N3CCCCC3)n2)cc1	4	·	72*	-13	-21	-15	-27	-16	-13
O=C(CCCc1nc2ccccc2s1)NCc1ccc(F)cc1	1	4	-3	-7	·	·	·	·	·
Cc1[nH]c2ccccc2c1N=Nc1ccc(F)cc1	-7	·	39*	19	40	28	33*	30*	26*
CC(Cc1cccnc1)NC(=O)c1ccccc1OC1CCN(S(C)(=O)=O)CC1 (stereo not given)	0	·	-2	1	·	·	·	·	·
O=c1cc(CN2CCN(c3ccccc3)CC2)c2c(ccc3ccccc32)o1	44*	5	-131	-5	·	·	·	·	·	NPY1 antag conf=36*;NPY-Y2 antag ct=57*
CCOc1ccc(NC(=S)NNC(=S)Nc2cccc(C(F)(F)F)c2)cc1	·	·	54*	31	29	21	24*	32*	5

Assay outcomes (PubChem)
